Published values collected from several papers.
Target: G protein-coupled receptor kinase 3 (GRK3, Homo sapiens, UniProt P35626)
One construct used (P35626 1-688): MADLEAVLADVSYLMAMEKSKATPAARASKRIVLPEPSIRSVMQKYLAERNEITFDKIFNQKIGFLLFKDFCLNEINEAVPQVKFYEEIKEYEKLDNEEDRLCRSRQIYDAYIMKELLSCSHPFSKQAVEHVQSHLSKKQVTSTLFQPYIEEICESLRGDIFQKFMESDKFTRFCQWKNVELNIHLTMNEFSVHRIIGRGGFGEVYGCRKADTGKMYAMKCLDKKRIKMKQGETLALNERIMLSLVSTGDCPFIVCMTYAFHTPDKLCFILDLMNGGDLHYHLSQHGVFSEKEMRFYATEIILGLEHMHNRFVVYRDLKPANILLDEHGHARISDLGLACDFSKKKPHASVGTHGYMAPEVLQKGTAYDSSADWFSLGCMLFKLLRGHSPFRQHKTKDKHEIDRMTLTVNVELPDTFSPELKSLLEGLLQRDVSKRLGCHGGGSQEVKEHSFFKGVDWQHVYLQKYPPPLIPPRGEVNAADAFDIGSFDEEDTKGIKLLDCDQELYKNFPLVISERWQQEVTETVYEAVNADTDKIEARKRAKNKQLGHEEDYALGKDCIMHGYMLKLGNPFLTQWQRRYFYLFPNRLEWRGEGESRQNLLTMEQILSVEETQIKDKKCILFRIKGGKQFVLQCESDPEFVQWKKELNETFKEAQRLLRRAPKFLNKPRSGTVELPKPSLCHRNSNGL

COc1cc2ncnc(Nc3ccc(Oc4ccccc4)cc3C)c2cc1OC  inhibition (enzyme activity; inhibitor; 1 µM): 1%
Cn1c2c(Cl)c(Cl)ccc2c2cn[nH]c(=O)c21  ΔTm (thermal stability; DSF; 10 µM): 0 °C
Cc1ccc(C(=O)NCc2ccsc2)cc1C#Cc1cn(C(C)C)c2ncnc(N)c12  activity vs control (enzyme activity; inhibitor; 1 µM): 105%
COc1ccc2cc(OCC3(C(=O)O)CN(C(=O)c4ccc(F)cc4)C3)ccc2c1  remaining binding (cell-free assay; competition with immobilised ligand; 1 µM): 67%
CC(C)(O)[C@H]1CC[C@H](Nc2ccc3ncc(-c4cccc(C(F)(F)F)c4)n3n2)CC1  remaining activity (enzyme activity; inhibitor; 1 µM): 107%
COc1cc(Cl)c(C(=O)N[C@@H](CN[C@H]2CC[C@@H](N)CC2)Cc2ccc(C#N)cc2)cc1-c1ccc(CN[C@H](C)c2ccc(C)cc2)o1  remaining activity (enzyme activity; inhibitor; 1 µM): 99%
CC(C)(C)c1nc2c(s1)c1nc(N)ncc1c1ccc(NS(=O)(=O)c3c(F)cccc3F)c(F)c12  remaining activity (enzyme activity; inhibitor; radiometric; 1 µM): 96%
Nc1ncnc2occ(-c3ccc(NC(=O)Nc4cc(C(F)(F)F)ccc4F)cc3)c12  remaining signal (cell-free assay; inhibitor; 20 µM): 69%
CS(=O)(=O)N1CCCC(NC(=O)[C@H](CCC2CCCCC2)NC(=O)c2ccc(CNc3ncnc4c3nnn4-c3ccccc3)cc2)C1 (stereo partly drawn)  remaining binding (cell-free assay; competition with immobilised ligand; 0.1 µM): 100%
Cc1sc(C(=O)NC2COC2)cc1-n1cc(NC(=O)Nc2c(F)cccc2Cl)cn1  remaining activity (enzyme activity; inhibitor; 10 µM): 107%
Cc1ccc(C(=O)Nc2ccc(CN3CCN(C)CC3)c(C(F)(F)F)c2)cc1C#Cc1cnc2cccnn12  remaining activity (enzyme activity; inhibitor; 23.5 nM): 76%
Cn1c2c(c3ccccc31)C(C#N)C(C)(C)NC2=O (stereo not drawn)  ΔTm (thermal stability; DSF; 10 µM): 0.2 °C
CS(=O)(=O)N1CCCC(NC(=O)[C@H](CCC2CCCCC2)NC(=O)c2ccc(CNC(=O)c3cnc4ccccn34)cc2)C1 (stereo partly drawn)  remaining binding (cell-free assay; competition with immobilised ligand; 0.1 µM): 100%
Cn1c2c(c3ccc(Cl)c(Cl)c31)C(C#N)C1(CCCC1)NC2=O (stereo not drawn)  ΔTm (thermal stability; DSF; 10 µM): -0.1 °C
NS(=O)(=O)c1cc(NC(=O)Cc2ccccc2)ccc1Oc1cccc(Cl)c1  remaining binding (cell-free assay; competition with immobilised ligand; 1 µM): 100%
CCN1CCC2(CC1)NC(=O)c1c(c3ccc(Cl)c(Cl)c3n1C)C2C#N (racemic)  ΔTm (thermal stability; DSF; 10 µM): 0.8 °C
CS(=O)(=O)c1cc(C2(NC(=O)c3cncc4c3cnn4-c3ccc(F)cc3)CC2)ccn1  remaining binding (cell-free assay; competition with immobilised ligand; 1 µM): 100%
Cn1c2c(c3ccc(Cl)c(Cl)c31)C(C#N)C1(CCNCC1)NC2=O (racemic)  ΔTm (thermal stability; DSF; 10 µM): 1.1 °C
COc1ccc2c(c1)O[C@@H](c1ccc(OC)c(OC)c1)C[C@H]2NC(=O)C1(c2ccc3c(c2)OC(F)(F)O3)CC1  remaining binding (cell-free assay; competition with immobilised ligand; 1 µM): 75%
N#CC1c2c([nH]c3c(Cl)c(Cl)ccc23)C(=O)NC12CCCCC2 (racemic)  ΔTm (thermal stability; DSF; 10 µM): 0.7 °C
O=C1Nc2ccc(Cl)cc2C1=Cc1cc(Cl)c(O)c(Cl)c1  remaining signal (cell-free assay; 0.5 µM): 102%
